Compound activity deposited in PubChem BioAssay by several laboratories.
Compounds with a hit are over-represented: about 2.1% of the library has one in this group of screens.
GRK2 inh: human GRK2 inhibition via aptamer displacement | P25098 | bead flow cytometry, FAM-aptamer displacement from GRK2 | inhibition of aptamer binding, % at 10 µM | 330,000 tested, 0.59% active | AID 488847;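 active = inhibition of aptamer binding above 40%, roughly 3 SD of noise, on plates passing a quality check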;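 note: median bead fluorescence of bound FAM aptamer so fluorescent compounds give negative values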
LMPTP block: LMPTP (human) inhibition | inhibition, % at 20 µM | 360,000 tested, 0.22% active | recombinant LMPTP-A, OMFP fluorogenic substrate, fluorescence intensity | P24666;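 active = compounds that cut the enzyme signal by at least half of the control window in the single-dose screen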;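 note: plate controls were DMSO wells with enzyme plus substrate for no effect and substrate without enzyme for full effect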
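Assay system: LMPTP-A, protein tyrosine phosphatase of low molecular weight / Medium: pH 6.0 Bis-Tris buffer with DTT and Triton X-100 / Schedule: 50 min enzyme reaction at room temperature, protected from light / Measured by: endpoint fluorescence intensity from OMFP dephosphorylation / Read-out basis: % inhibition relative to no-enzyme and uninhibited control wells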
Scp1 inh: inhibitors of human Scp-1 phosphatase; inhibition, % at 20 µM; AID 493091; 340,000 tested, 0.88% active; Recombinant Scp1, phosphopeptide, malachite green phosphate absorbance;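 active = inhibition above about 50% at 20 µM, limit read from the data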;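 note: plate controls were DMSO wells with enzyme for no effect and wells lacking enzyme for full effect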
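Material – SCP-1 phosphatase catalytic domain, residues 76-261 · Buffer or medium – Acidic Tris acetate buffer with magnesium and detergent · Also added – Phospho 17-mer peptide substrate · Compound – single 20 µM dose, 1% DMSO · Times – 45 min room-temperature reaction, 5 min colour, 30 min stabiliser · Technique – Phosphate-binding colour reagent, absorbance read at 630 nm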
DNMT1 block: inhibitors of human DNMT1; DNMT1 molecular beacon, Hinp1I cleavage, fluorescence; 360,000 tested, 0.83% active; inhibition (reported as % activation of signal), % at 10 µM; P26358; AID 588458; in the data active = inhibition above about 50%
SUMO1 PPI mod: alters human SUMO1 binding to SIM partners | SUMO1 binding to a labelled peptide, TR-FRET, 1 h | inhibition, % at 20 µM | 360,000 tested, 0.33% active | AID 602429; in the data active = inhibition above about 37%
Target sequence (P63165 whole entry, looked up): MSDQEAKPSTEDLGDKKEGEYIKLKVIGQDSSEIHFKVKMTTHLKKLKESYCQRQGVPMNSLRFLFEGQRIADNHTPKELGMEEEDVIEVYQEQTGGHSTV
STEP block: inhibitors of human striatal-enriched phosphatase STEP; recombinant STEP, OMFP fluorogenic substrate, fluorescence; inhibition, % at 20 µM; P54829; AID 588621; 360,000 tested, 0.25% active;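 active = inhibition at 20 µM, scaled per plate between control wells, above about 37%, limit read from the data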;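 note: 0% = DMSO with enzyme and substrate and 100% = substrate only without enzyme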
Target sequence (P54829 whole entry, looked up): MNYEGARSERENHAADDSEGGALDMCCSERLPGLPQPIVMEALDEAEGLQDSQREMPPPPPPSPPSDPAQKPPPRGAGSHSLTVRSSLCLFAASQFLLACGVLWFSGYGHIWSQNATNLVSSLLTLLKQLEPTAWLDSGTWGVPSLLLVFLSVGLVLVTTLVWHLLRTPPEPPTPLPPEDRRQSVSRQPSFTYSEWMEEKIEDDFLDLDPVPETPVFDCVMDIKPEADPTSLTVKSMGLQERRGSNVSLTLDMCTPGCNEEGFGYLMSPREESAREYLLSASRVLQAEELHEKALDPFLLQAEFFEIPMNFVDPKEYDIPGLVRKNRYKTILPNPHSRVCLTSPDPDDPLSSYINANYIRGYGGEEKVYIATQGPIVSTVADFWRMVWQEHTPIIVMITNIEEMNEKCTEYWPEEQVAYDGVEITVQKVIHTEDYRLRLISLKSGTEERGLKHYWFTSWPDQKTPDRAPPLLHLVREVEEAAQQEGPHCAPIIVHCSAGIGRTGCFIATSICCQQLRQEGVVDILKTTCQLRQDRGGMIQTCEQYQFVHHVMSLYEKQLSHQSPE
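material = STEP tyrosine phosphatase | reagent = fluorogenic phosphatase substrate OMFP at 25 µM final | doses = single compound dose of 20 µM, 1% DMSO final | schedule = 20 min reaction, room temperature, in the dark | measured by = fluorescence, 480/540 nm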
Beacon interf DR: counter-screen for DNMT1 inhibitors: spectral interference, dose response | shares compounds with DNMT1 block | molecular beacon fluorescence | IC50, µM | 200 tested, under 10 active | AID 602382; call rule not given here
DNMT1 inh conf: confirmation of human DNMT1 inhibitors; shares compounds with DNMT1 block; DNMT1 molecular beacon HinP1I cleavage, fluorescence; inhibition, % at 10 µM; 2,300 tested, 8% active;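 active = average inhibition of at least 30% in the single-concentration confirmation test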
Beacon interf: beacon fluorescence artifact counter-screen; AID 602387; 2,300 tested, 1% active; activation (fluorescence interference), % at 10 µM; DNMT1 molecular beacon spectral interference counterscreen, fluorescence 485/520; shares compounds with DNMT1 block;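 active = activation of at least 30% at 10 µM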;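 note: DNMT1 catalytic domain with a HinP1I cleavage step and a FAM/dabcyl DNA beacon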
Active calls of the source: *.

Results for CC[C@]12c3[nH]c4cc(CCC(=O)N(C)C)ccc4c3CCN1C(=O)[C@@H](CC(=O)NCc1cccc(C(F)(F)F)c1)C[C@@H]2C(=O)N1CCN(C(=O)c2ccco2)CC1 ?
GRK2 inh: 0; LMPTP block: -2; Scp1 inh: 4; DNMT1 block: 53*; SUMO1 PPI mod: 4; STEP block: 3; DNMT1 inh conf: 3; Beacon interf: 3

How did CCOc1cccc2cc(-c3nnc(NCc4ccc5c(c4)OCO5)s3)c(=O)oc12 do in these assays?
GRK2 inh: 0; LMPTP block: 33; Scp1 inh: 1; DNMT1 block: 70*; SUMO1 PPI mod: 1; STEP block: 3; DNMT1 inh conf: 0; Beacon interf: -5

What do the screens show for `ClN=C1C=CC=CC1=NCl`?
LMPTP block: 68*; DNMT1 block: 114*; SUMO1 PPI mod: 57*; STEP block: 8; Beacon interf DR: >99; DNMT1 inh conf: 36*; Beacon interf: -8

Results for O=C(c1cc(-c2ccco2)nc2ccccc12)N1CCCC(C(F)(F)F)C1 (stereo not given) ?
GRK2 inh: 1; LMPTP block: 4; Scp1 inh: 40; DNMT1 block: 66*; SUMO1 PPI mod: 5; STEP block: 4; DNMT1 inh conf: 1; Beacon interf: -2

What do the screens show for `Cc1ccc(S(=O)(=O)N2CCCC2CNC(=O)C(=O)Nc2ccc(F)cc2)cc1` (stereo not given)?
GRK2 inh: 0; LMPTP block: 1; Scp1 inh: -2; DNMT1 block: 54*; SUMO1 PPI mod: 0; STEP block: 0; DNMT1 inh conf: 2; Beacon interf: 4

Results for COC(=O)/C(C(C)=O)=C(\C=C\N(C)C)N(C)C ?
GRK2 inh: 3; LMPTP block: -1; Scp1 inh: -4; DNMT1 block: 2; SUMO1 PPI mod: -1; STEP block: 1

Results for O=C(CSc1nc2c(sc3ccccc32)c(=O)n1CCc1ccccc1)NCc1ccco1 ?
GRK2 inh: 2; LMPTP block: -1; Scp1 inh: 5; DNMT1 block: 65*; SUMO1 PPI mod: 0; STEP block: 2; DNMT1 inh conf: 3; Beacon interf: -4

Results for COc1ccc(CNC(=S)Nc2cccc(F)c2)cc1 ?
GRK2 inh: 10; LMPTP block: -1; Scp1 inh: -10; DNMT1 block: -1; SUMO1 PPI mod: 4; STEP block: 2

How did O=C(/C=C/[C@H]1O[C@@H](n2ccc(=O)[nH]c2=O)[C@H](O)[C@@H]1O)NCCc1cccs1 do in these assays?
LMPTP block: -3; DNMT1 block: 1; SUMO1 PPI mod: 1; STEP block: -1

How did O=C(Nc1ccc(-n2nncc2-c2ccco2)cc1)c1cccc(F)c1 do in these assays?
GRK2 inh: 1; LMPTP block: 0; Scp1 inh: -2; DNMT1 block: -6; SUMO1 PPI mod: -2; STEP block: -2

Results for CC(C)NC(=O)CC1OC(=O)c2ccccc21 (stereo not given) ?
GRK2 inh: 1; LMPTP block: -1; Scp1 inh: -9; DNMT1 block: -1; SUMO1 PPI mod: -3; STEP block: 2

How did Cc1ccc(/C=C/C(=O)Nc2nnc(SCc3ccc(C#N)cc3)s2)o1 do in these assays?
GRK2 inh: 100*; LMPTP block: 1; Scp1 inh: -1; DNMT1 block: 44; SUMO1 PPI mod: 5; STEP block: 3; DNMT1 inh conf: 19; Beacon interf: 3

What do the screens show for `Cc1cc(C(=O)Nc2ccc3c(c2)CCC3)ccc1[N+](=O)[O-]`?
GRK2 inh: 1; LMPTP block: 2; Scp1 inh: -15; DNMT1 block: 78*; SUMO1 PPI mod: -4; STEP block: 2; DNMT1 inh conf: 3; Beacon interf: 5

How did Cc1ccc(C(=O)Nc2ccc(N3CCCC3)cc2)c(C)c1 do in these assays?
GRK2 inh: 2; LMPTP block: 14; Scp1 inh: -2; DNMT1 block: 54*; SUMO1 PPI mod: -9; STEP block: 4; DNMT1 inh conf: 4; Beacon interf: -1

How did CC(=O)Nc1ccc(S(=O)(=O)NCCC(=O)NCC2COc3ccccc3O2)cc1 (stereo not given) do in these assays?
GRK2 inh: 1; LMPTP block: 1; Scp1 inh: -5; DNMT1 block: 0; SUMO1 PPI mod: 3; STEP block: 0

Results for Nc1ccc2nc(CCCCc3nc4ccccc4[nH]3)[nH]c2c1 ?
GRK2 inh: 0; LMPTP block: 10; Scp1 inh: -4; DNMT1 block: -7; SUMO1 PPI mod: 3; STEP block: 0

How did Cc1cc(C)cc(NC(=O)Cn2nnc(C(=O)NCc3ccc4c(c3)OCO4)c2N)c1 do in these assays?
GRK2 inh: 0; LMPTP block: 26; Scp1 inh: -6; DNMT1 block: 38; SUMO1 PPI mod: 6; STEP block: 0

Results for Cc1c(C(=O)NCc2cccs2)sc(=O)n1Cc1ccc(S(C)(=O)=O)cc1 ?
LMPTP block: 0; DNMT1 block: 6; SUMO1 PPI mod: -1; STEP block: -1

What do the screens show for `Cc1cccnc1NC(=O)CSc1ncnc2sc(C)c(C)c12`?
GRK2 inh: 2; LMPTP block: -1; Scp1 inh: -1; DNMT1 block: -1; SUMO1 PPI mod: 3; STEP block: 3

What do the screens show for `CCCCCCc1cc2cc(-c3nnc(-c4cc(OC)c(OC)c(OC)c4)o3)c(=O)oc2cc1O`?
GRK2 inh: 0; Scp1 inh: 0

What do the screens show for `COc1ccc(S(=O)(=O)N2CCCOC2CNC(=O)C(=O)NCc2ccco2)cc1C` (stereo not given)?
GRK2 inh: 4; LMPTP block: -1; Scp1 inh: 3; DNMT1 block: 71*; SUMO1 PPI mod: -4; STEP block: -3; DNMT1 inh conf: 2; Beacon interf: 7

Results for CCOC(=O)C1(C)CCN1C(=O)c1cncc(Br)c1 (stereo not given) ?
LMPTP block: -2; DNMT1 block: -2; SUMO1 PPI mod: 0; STEP block: 0
